Laboratory results taken from ChEMBL document CHEMBL5038608, “Design, synthesis, and biological evaluation of novel pyrrolidinone small-molecule Formyl peptide receptor 2 agonists” (Eur J Med Chem, 2021).
pEC50: −log10 of the molar value. Converted amounts (≈) assume the structure as drawn. The source made the active and inactive calls. No cut-off for these calls is given here.

Tests used:
[1] = target: T1, fMet-Leu-Phe receptor (Homo sapiens) (UniProt P21462); assay: Agonist activity at human FPR1 expressed in HEK293-A cells assessed as maximal ERK phosphorylation level at 30 uM incubated for 5 mins by ELISA assay; assay type: functional, cell-based
T1 sequence (whole entry): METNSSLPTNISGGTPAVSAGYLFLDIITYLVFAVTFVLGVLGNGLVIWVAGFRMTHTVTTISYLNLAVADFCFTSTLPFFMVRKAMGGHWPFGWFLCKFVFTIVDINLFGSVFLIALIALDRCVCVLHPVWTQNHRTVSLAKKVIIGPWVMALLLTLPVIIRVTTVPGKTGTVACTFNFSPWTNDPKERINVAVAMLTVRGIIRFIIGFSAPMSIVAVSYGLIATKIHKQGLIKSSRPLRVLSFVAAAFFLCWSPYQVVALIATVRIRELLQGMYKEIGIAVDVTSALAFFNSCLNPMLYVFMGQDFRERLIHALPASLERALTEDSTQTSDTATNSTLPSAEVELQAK
Outline: (§1)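 HEK293A cells stably transfected with human FPR1 or FPR2, in DMEM with 10% FCS, seeded 2×10⁴/well and grown 48 h. Serum-starved 3 h, then stimulated 5 min with compounds in serum-free DMEM (1/3 serial dilutions from top concentration). W peptide was the positive control. Lysed in ice-cold buffer. p-ERK1/2 (pT202/Y204) measured by ELISA OD and expressed as increment over basal per receptor.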

[2] = target: T2, N-formyl peptide receptor 2 (Homo sapiens) (UniProt P25090); assay: Agonist activity at FPRL1 (unknown origin) expressed in CHO-K1 cells assessed as increase in calcium mobilization […] incubated for 2.5 hrs by cellular based FLIPR assay; assay type: functional, cell-based; conditions: filed as agonist, time 0.067 hrs, in the assay text read “measured for 240 s” for “incubated for 2.5 hrs”
T2 sequence (whole entry): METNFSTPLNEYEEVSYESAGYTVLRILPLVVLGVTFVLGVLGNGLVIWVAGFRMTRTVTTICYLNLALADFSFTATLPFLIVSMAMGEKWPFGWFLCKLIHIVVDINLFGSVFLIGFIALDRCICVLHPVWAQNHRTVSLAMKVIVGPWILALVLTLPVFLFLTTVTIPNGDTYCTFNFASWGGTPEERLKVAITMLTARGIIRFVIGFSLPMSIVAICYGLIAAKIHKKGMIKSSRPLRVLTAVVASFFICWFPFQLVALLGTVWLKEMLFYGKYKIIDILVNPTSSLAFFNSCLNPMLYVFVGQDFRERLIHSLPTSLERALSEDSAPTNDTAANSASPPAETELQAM
Outline: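 CHO-K1 cells overexpressing human FPR2 (PathHunter FPRL1 line), plated at 20,000/well in F-12 with 10% FBS and held 1 h RT, then overnight at 37 °C. Calcium 6 dye loaded 2 h at 37 °C, then 30 min RT in the dark. Compounds were half-log serially diluted from 10 mM stocks in HBSS with 20 mM HEPES. Cytosolic Ca2+ rise read on FLIPR Tetra.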

[3] = AUC (0 to infinity) in C57BL6 mouse at 10 mg/kg, ip; assay type: ADME, organism-based; design: time infinity, route intraperitoneal, dose 10 mg/kg; conditions: in vivo
[4] = Kinetic solubility of compound in PBS at pH 7.4 by UV-VIS absorption spectrophotometry analysis; assay type: physicochemical; conditions: PBS, read-out: Kinetic_solubility
Outline: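 A 10 mM DMSO stock was diluted into PBS pH 7.4 at a target of 200 µM (final PBS:DMSO 98:2), in triplicate. Agitated 500 rpm for 90 min, then filtered. Filtrate diluted to PBS:DMSO 80:20 and its UV absorbance compared against a 200–6.75 µM standard series to give the concentration remaining in solution.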

[5] = Microsomal stability in mouse liver microsomes assessed as half life at 1 uM preincubated for 5 mins followed by NADPH regenerating system addition measured after 30 mins by LC-MS/MS analysis; assay type: ADME, Microsome; conditions: t1/2, time 35 min
Outline: (§2)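 Human or mouse liver microsomes (0.2 mg/mL protein) with compound at 1 µM final, pre-incubated 5 min at 37 °C. Reaction started with NADPH generating solution and agitated at 37 °C, with samples quenched up to 30 min. Centrifuged; supernatant analysed in triplicate by LC-MS.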

[6] = target: T2, N-formyl peptide receptor 2 (Homo sapiens); assay: Agonist activity at human FPR2 expressed in HEK293-A cells assessed as maximal ERK phosphorylation level at 30 uM incubated for 5 mins by ELISA assay; assay type: functional, cell-based; conditions: filed as agonist; outline: as §1
[7] = Microsomal stability in human liver microsomes assessed as half life at 1 uM preincubated for 5 mins followed by NADPH regenerating system addition measured after 30 mins by LC-MS/MS analysis; assay type: ADME, Microsome; conditions: t1/2, time 35 min; outline: as §2
Neutrophil = assay: Inhibition of cell adhesion in human Neutrophils assessed as reduction on neutrophil at 1 to 100 uM incubated for 30 mins by DAPI staining based immunofluorescence assay; assay type: functional; conditions: dose 1-100 µM
Outline: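 Neutrophils isolated from healthy donor blood (Polymorphprep) and suspended in HBSS/20 mM HEPES/0.25% BSA/Ca2+, pH 7.4, at 0.5 × 10⁶/mL. Pre-incubated with agonists (final 1:5 dilution) 30 min at 37 °C. Then adhered 20 min at 37 °C on plates coated with P-selectin and ICAM-1 (1 µg/mL each), BSA-blocked. PFA-fixed and DAPI-stained; four images per well counted. 3 independent experiments × 3 technical replicates.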

[8] = AUC (0 to t) in C57BL6 mouse at 10 mg/kg, ip; assay type: ADME, organism-based; design: dose 10 mg/kg; conditions: in vivo
[9] = AUC extrapolated in C57BL6 mouse at 10 mg/kg, ip; assay type: ADME, organism-based; conditions: in vivo
Outline: (§3)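 Male C57BL6 mice, single intraperitoneal dose of 10 mg/kg as a clear solution in DMSO 10%/PEG400 35%/PG 25%/water 30%. 12 mice used: 9 dosed, 3 for blank plasma. Each mouse bled three times. Plasma concentration measured at eight time points over 24 h.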

[10] = target: T3, N-formyl peptide receptor 2 (Homo sapiens, UniProt P25090); assay: (§4) Agonist activity at FPRL1 (unknown origin) expressed in CHO-K1 cells assessed as stimulation of beta-arrestin recruitment incubated for 150 mins by beta-galactosidase based PathHunter assay; assay type: functional, cell-based; conditions: read-out: EC50
T3 sequence (P25090 whole entry): T2 sequence (whole entry)
Outline: (§5)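 PathHunter CHO-K1 FPRL1 cells expressing β-gal enzyme-fragment complementation, 5000 cells/well, held overnight at 37 °C. Stimulated with half-log serial dilutions of compounds (10 mM stocks in PBS) for 150 min at 37 °C. High control was WKYMVm at 100 nM. Detection reagent added for 60 min at RT in the dark, then chemiluminescence read.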

[11] = Half life in C57BL6 mouse at 10 mg/kg, ip; assay type: ADME, organism-based; conditions: in vivo; outline: as §3
[12] = MRT(0 to t) in C57BL6 mouse at 10 mg/kg, ip; assay type: ADME, organism-based; conditions: in vivo; outline: as §3
[13] = target: T3, N-formyl peptide receptor 2; assay: Agonist activity at human FPR2 expressed in HEK293-A cells assessed as ERK phosphorylation level incubated for 5 mins by ELISA assay; assay type: functional, cell-based
Outline: (§6)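 HEK293A cells stably transfected with human FPR1 or FPR2, seeded at 2 × 10⁴/well and grown 48 h. Serum-starved 3 h, then stimulated 5 min with compounds in serum-free DMEM, top concentration 30 µM, 1/3 serial dilutions. Lysed in ice-cold buffer; p-ERK1/2 (pT202/Y204) measured by SimpleStep ELISA (OD). Expressed as increment over basal.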

[14] = Cmax in C57BL6 mouse at 10 mg/kg, ip measured upto 24 hrs; assay type: ADME, organism-based; design: route intraperitoneal, dose 10 mg/kg, time <=24; conditions: in vivo; outline: as §3
[15] = target: T3, N-formyl peptide receptor 2; assay: Agonist activity at FPRL1 (unknown origin) expressed in CHO-K1 cells assessed as increase in calcium mobilization incubated for 2.5 hrs by cellular based FLIPR assay; assay type: functional, cell-based; conditions: read-out: EC50
Outline: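 CHO-K1 cells overexpressing hFPR2, plated at 20,000 cells/well in F-12 with 10% FBS and held overnight at 37 °C. Loaded with FLIPR Calcium 6 dye for 2 h at 37 °C, then 30 min at RT in the dark. Compounds were half-log serially diluted from 10 mM stocks in HBSS/20 mM HEPES. Cytosolic Ca2+ rise read on FLIPR Tetra. WKYMVm served as control.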

fMet-Leu-Phe receptor = target: T4, fMet-Leu-Phe receptor (Homo sapiens, UniProt P21462); assay: Agonist activity at human FPR1 expressed in HEK293-A cells assessed as ERK phosphorylation level incubated for 5 mins by ELISA assay; assay type: functional, cell-based; outline: as §6
T4 sequence (P21462 whole entry): T1 sequence (whole entry)

[16] = Distribution coefficient, logD of compound at pH 7.4 by shake flask method based LC-MS/MS analysis; assay type: physicochemical; conditions: octanol/water, read-out: logD
Outline: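 Shake-flask method: compound diluted from 10 mM DMSO stock into equal volumes of octanol and PBS, final concentration 100 µM. Shaken 12 h, then centrifuged. Both layers analysed in triplicate by LC-MS/MS (MRM, C8 UPLC). LogD = log10 of the octanol/buffer peak-area ratio.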

[17] = Tmax in C57BL6 mouse at 10 mg/kg, ip; assay type: ADME, organism-based; conditions: in vivo; outline: as §3
[18] = target: T2, N-formyl peptide receptor 2 (Homo sapiens); assay: Agonist activity at FPRL1 (unknown origin) expressed in CHO-K1 cells assessed as stimulation of beta-arrestin recruitment […] incubated for 150 mins by beta-galactosidase based PathHunter assay; assay type: functional, cell-based
Outline: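 PathHunter CHO-K1 FPRL1 cells carry complementing β-galactosidase fragments. Plated at 5000/well, held 1 h RT, then overnight at 37 °C. Compounds were half-log serially diluted from 10 mM stocks in PBS. Stimulation 150 min at 37 °C; W-peptide (WKYMVm, 100 nM) was the high control. Detection reagent added for 60 min RT in the dark, with chemiluminescence read-out.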

[19] = target: T2, N-formyl peptide receptor 2 (Homo sapiens); assay: as §4; assay type: functional, cell-based; outline: as §5

Emax [1]	solubility kinetic [4]	half-life at 1 µM [5]	Emax [6]	half-life at 1 µM [7]	pEC50 [10]	pEC50 [13]	pEC50 [15]	logD [16]	Compound	also measured
15%	15 µM (≈ 5.61 µg/mL)	> 6.67 h	69%	> 6.67 h	6.52	5.13	6.37	> 4	O=C(Nc1ccc(Br)cc1)NC1CCN(c2ccccc2)C1=O (configuration not stated)	Emax [2]: 73%; AUC(0-inf) [3]: 35000 ng·h/mL; Activity (Neutrophil): Dose-Dependent Effect; AUC(0-t) [8]: 28600 ng·h/mL; %AUCextra [9]: 18.17%; half-life [11]: 9.42 h; MRT last [12]: 9.2 h; Cmax [14]: 3610 ng/mL; pEC50 (fMet-Leu-Phe receptor; read-out: EC50): 5.76; Tmax [17]: 0.25 h
inactive	9 µM (≈ 3.53 µg/mL)	2.87 h	90%	3.05 h	6.13	5.31	6.85	2.6	Cc1nn(C)cc1N1CCC(NC(=O)Nc2ccc(Br)cc2)C1=O (configuration not stated)	Emax ([18]; filed as agonist): 98%; EC50 (fMet-Leu-Phe receptor; hek293-a): Not Active
–	1 µM (≈ 0.406 µg/mL)	2.66 h	–	5.37 h	–	–	6.05	3.7	CC(C)n1cc(N2CCC(NC(=O)Nc3ccc(Br)cc3)C2=O)cn1 (configuration not stated)	Emax [18]: inactive; Emax [19]: inactive
